Columns and labels:
[1] = melting temperature; fluorescence melt of hairpins on a sequencing array, two-state fit, raised by 9.35 °C to match UV melts; settings: sodium 0.088 M
Summary of the method: (§1)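 Folding enthalpy and melting temperature were estimated with bootstrapped two-state fits and combined across four replicates by inverse-variance weighting, with fitted temperatures raised by 9.35 °C to match UV melts. The data were Cy3 fluorescence of library hairpins, with annealed Cy3 and quencher oligos, on a sequenced MiSeq flow cell in 50 mM Na-HEPES pH 8.0, 25 mM NaCl, imaged in 2.5 °C steps up to 60 °C and normalised to pre-quench Cy3 and control constructs.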

[2] = folding enthalpy; higher = less favourable; fluorescence melt of hairpins on a sequencing array, two-state fit; settings: sodium 0.088 M
Summary of the method: as §1

Work on GTTTTCTCGAAAGAGAAC (((..(((....)))))) yielded a Tm [1] of 34.7 °C and a folding enthalpy [2] of -15.3 kcal/mol.

For GTCGTCCGAAAGGAAGAC (((.(((....))).))), the Tm [1] was 55.9 °C and the folding enthalpy [2] was -33 kcal/mol.

Work on GGTTTACGAAAGTAACC (((.(((....)))))) yielded a Tm [1] of 44.2 °C and a folding enthalpy [2] of -20.6 kcal/mol.

For GTTACGGGAAACCATAAC ((((.((....)).)))), the Tm [1] was 30 °C and the folding enthalpy [2] was -15.6 kcal/mol.

GCAACGGGAAACCGCTGC (((.(((....))).))) gave a Tm [1] of 51.5 °C and a folding enthalpy [2] of -44 kcal/mol.

For GCAAGAGGAAACTCTTGC (((((((....))))))), the Tm [1] was 64.9 °C and the folding enthalpy [2] was -40.5 kcal/mol.

GTTCCCGAAAGGGTAAC ((((((....))).))) showed a Tm [1] of 40.9 °C and a folding enthalpy [2] of -17.6 kcal/mol.

GTAAGCGAAAGCTGTTAC ((((((....)))..))) gave a Tm [1] of 32.6 °C and a folding enthalpy [2] of -9.91 kcal/mol.

GCCGGGCGAAAGCGCCGC ((.(.((....)).).)) showed a Tm [1] of 48.7 °C and a folding enthalpy [2] of -11.5 kcal/mol.

In the case of CGTACGGAAACGTATACG ((((((....)))..))), the Tm [1] is reported as 35.5 °C and the folding enthalpy [2] is reported as -17.6 kcal/mol.

CGTTCGGAAACGAATACG ((((((....)))..))) showed a Tm [1] of 36.7 °C and a folding enthalpy [2] of -19.2 kcal/mol.

GTAAGGAAACTTAC (((((....))))) gave a Tm [1] of 37.9 °C and a folding enthalpy [2] of -14.3 kcal/mol.

With GCGACCGCGAAAGCGCGC (((..(((....)))))) the Tm [1] was 56.1 °C and the folding enthalpy [2] was -15.4 kcal/mol.

GATCATTAGATGATC ((((((...)))))) gave a Tm [1] of 44.4 °C and a folding enthalpy [2] of -29.2 kcal/mol.

With GCTAAGCGAAAGCACAGC (((..((....))..))) the Tm [1] was 42.7 °C and the folding enthalpy [2] was -21.7 kcal/mol.

With GGCAGGCGAAAGCCCGCC (((.(((....))).))) the Tm [1] was 66.2 °C and the folding enthalpy [2] was -22.8 kcal/mol.

In the case of GCAGGGCGAAAGCTATGC (((..((....))..))), the Tm [1] is reported as 54.1 °C and the folding enthalpy [2] is reported as -20.4 kcal/mol.

GGATACCCGAAAGGGTCC (((..(((....)))))) showed a Tm [1] of 31.9 °C and a folding enthalpy [2] of -10.4 kcal/mol.

In the case of GTAGTTACGAAAGTATAC (((..(((....)))))), the Tm [1] is reported as 23.9 °C and the folding enthalpy [2] is reported as -10.3 kcal/mol.

With GCATTGCGAAAGCTGTGC (((..((....))..))) the Tm [1] was 56 °C and the folding enthalpy [2] was -22.2 kcal/mol.

With GATCGATGTTCGATC ((((((...)))))) the Tm [1] was 51 °C and the folding enthalpy [2] was -29.4 kcal/mol.

GACTATCCGAAAGGAGTC (((..(((....)))))) showed a Tm [1] of 34.1 °C and a folding enthalpy [2] of -17 kcal/mol.

For GTGCCTCGAAAGAGCAC (((.(((....)))))), the Tm [1] was 53.5 °C and the folding enthalpy [2] was -28.5 kcal/mol.

With GGCAACGAAAGTTTAGCC ((((((....)))..))) the Tm [1] was 43.5 °C and the folding enthalpy [2] was -29.1 kcal/mol.

Work on GGGTACGAAAGTACACCC ((((((....)))..))) yielded a Tm [1] of 50.2 °C and a folding enthalpy [2] of -13.4 kcal/mol.

GAGACCGAAAGGTGCCTC ((((((....)))..))) showed a Tm [1] of 31.1 °C and a folding enthalpy [2] of -12.7 kcal/mol.

Sequence GATCTACTATTAGATC ((((((....)))))) has a Tm [1] of 38.6 °C and a folding enthalpy [2] of -33.1 kcal/mol.

Work on GCGCCGCGAAAGCTGAGC ((.(.((....)).).)) yielded a Tm [1] of 57.5 °C and a folding enthalpy [2] of -20 kcal/mol.

Sequence GCGATGCTTCGC ((((....)))) has a Tm [1] of 62.3 °C and a folding enthalpy [2] of -20.2 kcal/mol.

For GCGTACTCGAAAGAGCGC (((..(((....)))))), the Tm [1] was 47.8 °C and the folding enthalpy [2] was -28.6 kcal/mol.

GAAGTACCGAAAGGTTTC (((..(((....)))))) gave a Tm [1] of 27.2 °C and a folding enthalpy [2] of -9.64 kcal/mol.

With GATCCCTTCGGGATC ((((((...)))))) the Tm [1] was 65.3 °C and the folding enthalpy [2] was -41.1 kcal/mol.

GATCAATTATTTGATC ((((((....)))))) gave a Tm [1] of 45.8 °C and a folding enthalpy [2] of -38.9 kcal/mol.

Sequence TAGCGGAAACGCTA (((((....))))) has a Tm [1] of 54.3 °C and a folding enthalpy [2] of -15.9 kcal/mol.

Sequence GCTACGGGAAACCGTAAC (.(((((....))))).) has a Tm [1] of 36.1 °C and a folding enthalpy [2] of -13.7 kcal/mol.

In the case of GATCTCAGGCGAGATC ((((((....)))))), the Tm [1] is reported as 51.5 °C and the folding enthalpy [2] is reported as -27.7 kcal/mol.

GTCAGCTCGAAAGAGGAC (((..(((....)))))) showed a Tm [1] of 33.4 °C and a folding enthalpy [2] of -17.7 kcal/mol.

Sequence GGTCGGTCGAAAGACACC (((..(((....)))))) has a Tm [1] of 33.4 °C and a folding enthalpy [2] of -13.4 kcal/mol.

In the case of GGAAGTGGAAACGCTTCC (((((.(....).))))), the Tm [1] is reported as 50.8 °C and the folding enthalpy [2] is reported as -41.7 kcal/mol.

Sequence GCAAGCGGAAACGCTCGC ((.((((....)))).)) has a Tm [1] of 52.7 °C and a folding enthalpy [2] of -22.6 kcal/mol.

With GCCATCGAAAGATAGGGC ((((((....)))..))) the Tm [1] was 44.6 °C and the folding enthalpy [2] was -27.4 kcal/mol.

In the case of CGACACGGAAACGTTTCG (((.(((....))).))), the Tm [1] is reported as 44.8 °C and the folding enthalpy [2] is reported as -33.7 kcal/mol.

With GATCCGTTGGCGGATC ((((((....)))))) the Tm [1] was 59.6 °C and the folding enthalpy [2] was -36.5 kcal/mol.

Sequence GGGCTTGGAAACGAGCCC (((((.(....).))))) has a Tm [1] of 59.2 °C and a folding enthalpy [2] of -51.4 kcal/mol.

Sequence GGTGCCGAAAGGCACACC ((((((....)))..))) has a Tm [1] of 58 °C and a folding enthalpy [2] of -6.62 kcal/mol.

In the case of GATCGGCCCACCGATC ((((((....)))))), the Tm [1] is reported as 58.2 °C and the folding enthalpy [2] is reported as -41.5 kcal/mol.
